Our source for the Ratio Ki, Ki and EC50 values is ChEMBL document CHEMBL2380279 (Bioorg Med Chem Lett, 2013).

Assay [1] is filed under the species Homo sapiens. As to the kind of experiment: Selectivity ratio of Ki for delta opioid receptor (unknown origin) to Ki for kappa opioid receptor (unknown origin).
A further assay deals with Mu-type opioid receptor (Homo sapiens, UniProt P35372). As to the kind of experiment: Displacement of [3H]DAMGO from mu opioid receptor (unknown origin). Put shortly:
(§1)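 Competition radioligand binding. Ki was determined against [3H]DAMGO for MOR, [3H]DADLE for DOR and […] for KOR. Values are the mean of three experiments, each run in duplicate.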

The target in assay [2] is T1, Kappa-type opioid receptor (Homo sapiens, UniProt P41145). In words: Displacement of [3H]U69593 from kappa opioid receptor (unknown origin). Put shortly:
as §1
On the technique in general: Displacement assays read how much labelled ligand stays bound in the presence of the test substance.

Assay [3] addresses Delta-type opioid receptor (Homo sapiens, UniProt P41143). In words: Displacement of [3H]DADLE from delta opioid receptor (unknown origin). Put shortly:
as §1

In assay [4] the target is T1, Kappa-type opioid receptor. As to the kind of experiment: Agonist activity at kappa opioid receptor in human HEK293 cells assessed as stimulation of Galphai signaling by cAMP assay. It counts as functional, cell-based. In short, it runs like this:
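Live HEK293 cells carrying the cAMP biosensor GloSensor-22F. Galphai activation through KOR was read from the cAMP signal. EC50 reported as mean ± SD.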
(In general: Cyclic AMP is a second messenger, typically raised through Gs and lowered through Gi signalling.)

The species entered for assay [5] is Homo sapiens. As to the kind of experiment: Selectivity ratio of Ki for mu opioid receptor (unknown origin) to Ki for kappa opioid receptor (unknown origin).

Chain of Delta-type opioid receptor (P41143 whole entry): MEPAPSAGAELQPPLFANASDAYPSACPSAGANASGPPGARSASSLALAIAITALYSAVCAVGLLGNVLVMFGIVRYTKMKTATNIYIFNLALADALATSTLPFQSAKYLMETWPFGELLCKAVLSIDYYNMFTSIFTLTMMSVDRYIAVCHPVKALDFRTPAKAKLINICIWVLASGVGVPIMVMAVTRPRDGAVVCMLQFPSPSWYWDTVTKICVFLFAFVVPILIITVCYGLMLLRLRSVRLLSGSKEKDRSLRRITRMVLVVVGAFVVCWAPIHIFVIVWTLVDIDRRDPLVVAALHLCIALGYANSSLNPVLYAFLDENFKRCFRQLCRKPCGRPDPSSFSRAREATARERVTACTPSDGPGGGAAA
Chain of Mu-type opioid receptor (P35372 whole entry): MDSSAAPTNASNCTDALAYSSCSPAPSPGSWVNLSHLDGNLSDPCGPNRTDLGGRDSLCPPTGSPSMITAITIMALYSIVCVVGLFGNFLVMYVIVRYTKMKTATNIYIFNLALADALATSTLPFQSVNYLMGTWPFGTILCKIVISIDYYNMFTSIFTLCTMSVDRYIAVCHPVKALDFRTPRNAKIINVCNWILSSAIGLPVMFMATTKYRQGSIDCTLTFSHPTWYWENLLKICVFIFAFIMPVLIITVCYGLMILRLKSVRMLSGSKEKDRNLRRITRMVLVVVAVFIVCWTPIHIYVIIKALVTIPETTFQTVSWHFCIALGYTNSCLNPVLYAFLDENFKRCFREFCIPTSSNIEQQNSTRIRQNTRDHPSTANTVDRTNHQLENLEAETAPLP
T1 sequence (P41145 whole entry): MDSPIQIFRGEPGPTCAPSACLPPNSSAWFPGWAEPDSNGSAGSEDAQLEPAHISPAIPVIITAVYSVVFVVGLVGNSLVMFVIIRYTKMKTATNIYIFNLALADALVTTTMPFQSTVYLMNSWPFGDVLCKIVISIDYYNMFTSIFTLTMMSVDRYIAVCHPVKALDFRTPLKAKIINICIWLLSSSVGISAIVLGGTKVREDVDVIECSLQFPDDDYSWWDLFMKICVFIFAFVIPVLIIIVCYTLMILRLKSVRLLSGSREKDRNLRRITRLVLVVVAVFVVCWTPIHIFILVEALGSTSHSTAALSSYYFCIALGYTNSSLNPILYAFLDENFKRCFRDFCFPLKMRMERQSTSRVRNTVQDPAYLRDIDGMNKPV

The term Ki denotes the equilibrium dissociation constant of an inhibitor or competing ligand from its target. A higher Ki goes with a looser hold on the target. In the case of `COC(=O)[C@@H]1C[C@H](OC(=O)CC(=O)OC(C)(C)C)C(=O)[C@H]2[C@@]1(C)CC[C@H]1C(=O)O[C@H](c3ccoc3)C[C@]21C`, the Ratio Ki in the assay filed under Homo sapiens [1] was over 67. Moreover, the results for the Ki (on Mu-type opioid receptor; in assay [2]; in assay [3]) were over 10 µM, 0.148 µM and over 10 µM, respectively.
In general, EC50 refers to the concentration at which the effect is half-maximal. `COC(=O)CC(=O)O[C@H]1C[C@@H](C(=O)OC)[C@]2(C)CC[C@H]3C(=O)O[C@H](c4ccoc4)C[C@]3(C)[C@H]2C1=O`: in the assay filed under Homo sapiens [1], the Ratio Ki was found to be 2160. Besides, the inhibition constant (Ki) on Mu-type opioid receptor is over 10 µM; in assay [2], 0.002 µM; in assay [3], 4.32 µM. Further, in assay [4], the EC50 was 0.137 µM.
Take `COC(=O)CCCCC(=O)O[C@H]1C[C@@H](C(=O)OC)[C@]2(C)CC[C@H]3C(=O)O[C@H](c4ccoc4)C[C@]3(C)[C@H]2C1=O`: in the assay filed under Homo sapiens [1], the Ratio Ki was over 17. In addition, the figures for the Ki (on Mu-type opioid receptor; in assay [2]; in assay [3]) were over 10 µM, 0.575 µM and over 10 µM, respectively.
Take `CCOC(=O)CC(=O)O[C@H]1C[C@@H](C(=O)OC)[C@]2(C)CC[C@H]3C(=O)O[C@H](c4ccoc4)C[C@]3(C)[C@H]2C1=O` [ETHYLSALVINORINB-2-O-MALONATE]: the Ratio Ki in the assay filed under Homo sapiens [1] was over 476. Besides, the Ki at Mu-type opioid receptor was over 10 µM; in assay [2], 0.021 µM; in assay [3] it was over 10 µM. Besides, in assay [4], the EC50 worked out at 0.052 µM.
As to `CCOC(=O)CCC(=O)O[C@H]1C[C@@H](C(=O)OC)[C@]2(C)CC[C@H]3C(=O)O[C@H](c4ccoc4)C[C@]3(C)[C@H]2C1=O`, in the assay filed under Homo sapiens [1], the Ratio Ki was over 23. The Ki was over 10 µM on Mu-type opioid receptor, 0.437 µM in assay [2] and over 10 µM in assay [3].
For `COC(=O)[C@@H]1C[C@H](OC(=O)/C=C\C(=O)O)C(=O)[C@H]2[C@@]1(C)CC[C@H]1C(=O)O[C@H](c3ccoc3)C[C@]21C`, the Ratio Ki in the assay filed under Homo sapiens [1] and in the assay listed under Homo sapiens [5] was 1 in each case. Also, the Ki (at Mu-type opioid receptor; in assay [2]; in assay [3]) was over 10 µM in each case.
For the compound `COC(=O)CCC(=O)O[C@H]1C[C@@H](C(=O)OC)[C@]2(C)CC[C@H]3C(=O)O[C@H](c4ccoc4)C[C@]3(C)[C@H]2C1=O`, in the assay listed under Homo sapiens [1], the Ratio Ki is over 277. Moreover, the results for the Ki (on Mu-type opioid receptor; in assay [2]; in assay [3]) were over 10 µM, 0.036 µM and over 10 µM, respectively. Moreover, the EC50 in assay [4] is 0.855 µM.
Consider `COC(=O)CCCC(=O)O[C@H]1C[C@@H](C(=O)OC)[C@]2(C)CC[C@H]3C(=O)O[C@H](c4ccoc4)C[C@]3(C)[C@H]2C1=O`, for which the Ratio Ki is over 33 in the assay listed under Homo sapiens [1] and 16 in the assay filed under Homo sapiens [5]. Also, the Ki at Mu-type opioid receptor is 5.01 µM; in assay [2] it was 0.302 µM; in assay [3] it was over 10 µM.
Consider `CCOC(=O)/C=C/C(=O)O[C@H]1C[C@@H](C(=O)OC)[C@]2(C)CC[C@H]3C(=O)O[C@H](c4ccoc4)C[C@]3(C)[C@H]2C1=O`, for which the Ratio Ki in the assay filed under Homo sapiens [1] is over 23; in the assay listed under Homo sapiens [5] it was 2. For the same compound, the Ki is 0.724 µM at Mu-type opioid receptor, 0.427 µM in assay [2] and over 10 µM in assay [3].
Turning to `COC(=O)/C=C/C(=O)O[C@H]1C[C@@H](C(=O)OC)[C@]2(C)CC[C@H]3C(=O)O[C@H](c4ccoc4)C[C@]3(C)[C@H]2C1=O`, the Ratio Ki in the assay filed under Homo sapiens [1] was over 256; in the assay listed under Homo sapiens [5], 18. In addition, the Ki at Mu-type opioid receptor is 0.711 µM; in assay [2], 0.039 µM; in assay [3], over 10 µM. For the same compound, in assay [4], the EC50 amounted to 0.07 µM.
Regarding `COC(=O)[C@@H]1C[C@H](OC(=O)c2ccccc2C(=O)O)C(=O)[C@H]2[C@@]1(C)CC[C@H]1C(=O)O[C@H](c3ccoc3)C[C@]21C`, in the assay filed under Homo sapiens [1], the Ratio Ki is over 4. In addition, the Ki was over 10 µM at Mu-type opioid receptor, 2.29 µM in assay [2] and over 10 µM in assay [3].
Regarding `COC(=O)[C@@H]1C[C@H](O)C(=O)[C@H]2[C@@]1(C)CC[C@H]1C(=O)O[C@H](c3ccoc3)C[C@]21C` [SALVINORIN B], the Ki (on Mu-type opioid receptor; in assay [3]) was over 10 µM in each case.
As to `COC(=O)[C@@H]1C[C@H](OC(=O)CSC#N)C(=O)[C@H]2[C@@]1(C)CC[C@H]1C(=O)O[C@H](c3ccoc3)C[C@]21C` [22-THIOCYANATOSALVINORIN A], the Ki (on Mu-type opioid receptor; in assay [3]) was over 10 µM throughout.
In the case of `COC(=O)[C@@H]1C[C@H](OC(=O)CCCC(=O)O)C(=O)[C@H]2[C@@]1(C)CC[C@H]1C(=O)O[C@H](c3ccoc3)C[C@]21C`, the Ratio Ki in the assay listed under Homo sapiens [1] is over 38; in the assay listed under Homo sapiens [5], 17. Further, the figures for the Ki (at Mu-type opioid receptor; in assay [2]; in assay [3]) were 4.57 µM, 0.263 µM and over 10 µM, respectively.
As for `COC(=O)[C@@H]1C[C@H](OC(=O)CCC(=O)O)C(=O)[C@H]2[C@@]1(C)CC[C@H]1C(=O)O[C@H](c3ccoc3)C[C@]21C`, the Ki on Mu-type opioid receptor was over 10 µM; in assay [2] it was 4.07 µM; in assay [3], over 10 µM.
